pIC50: −log10 of the molar value. Active and inactive are the calls of the source. The calls are words filed in the database; no cut-off is given here.
Assays:
[1] = target: T1, 80S Ribosome (Homo sapiens) (UniProt P08865+P42677+P62753+P15880+P23396+P61247+P62701+P22090+P46782+P62081+P62241+P46781+P46783+P62280+P25398+P62277+P62263+P62841+P62244+P62249+P08708+P62269+P39019+P60866+P63220+P62266+P62847+P62851+P62854+P62979+P62857+P62273+P62861+P39023+P36578+P46777+Q02878+P18124+P62424+P62917+P32969+P27635+P62906+P62913+P30050+P26373+P40429+P50914+P61313+P18621+Q07020+Q02543+P84098+P46778+P35268+P62829+P62750+P83731+P61254+P61353+P46776+P46779+P47914+P62888+P62899+P62910+P49207+P42766+P18077+Q9Y3U8+P83881+P61927+P61513+P63173+P62891+P62945+P05388+P05386); test: Binding affinity to RPL10A in human NCI-H358 cells at 1 uM by mass spectrometry based pull down assay; type: cell-based
[2] = target: Mitogen-activated protein kinase kinase kinase 20 (Homo sapiens) (UniProt Q9NYL2); test: Binding affinity to ZAK in human NCI-H23 cells at 1 uM by mass spectrometry based pull down assay; type: cell-based
[3] = target: Clustered mitochondria protein homolog (Homo sapiens) (UniProt O75153); test: Binding affinity to CLUH in human NCI-H23 cells at 1 uM by mass spectrometry based pull down assay; type: cell-based
[4] = target: T1, 80S Ribosome (Homo sapiens); test: Binding affinity to RPL9 in human NCI-H358 cells at 1 uM by mass spectrometry based pull down assay; type: cell-based
[5] = target: Testis-expressed protein 264 (Homo sapiens) (UniProt Q9Y6I9); test: Binding affinity to TEX264 in human NCI-H23 cells at 1 uM by mass spectrometry based pull down assay; type: cell-based
[6] = target: T1, 80S Ribosome (Homo sapiens); test: Binding affinity to RPL10 in human NCI-H23 cells at 1 uM by mass spectrometry based pull down assay; type: cell-based
[7] = target: T1, 80S Ribosome (Homo sapiens); test: Binding affinity to RPS24 in human NCI-H358 cells at 1 uM by mass spectrometry based pull down assay; type: cell-based
[8] = target: Actin-related protein 3 (Homo sapiens) (UniProt P61158); test: Binding affinity to ACTR3 in human NCI-H23 cells at 1 uM by mass spectrometry based pull down assay; type: cell-based
In short: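 NCI-H23 or NCI-H358 cells were grown and lysed. Lysates were incubated overnight at 4 °C with 1 μM biotinylated covalent probe or DMSO, then pulled down on streptavidin beads. Proteins were run on polyacrylamide gels and stained with Coomassie. Bands were excised, digested and identified by mass spectrometry.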

[9] = target: RNA-binding protein 3 (Homo sapiens) (UniProt P98179); test: Binding affinity to RBM3 in human NCI-H23 cells at 1 uM by mass spectrometry based pull down assay; type: cell-based
[10] = target: ATP-dependent RNA helicase DHX15 (Homo sapiens) (UniProt O43143); test: Binding affinity to DHX15 in human NCI-H358 cells at 1 uM by mass spectrometry based pull down assay; type: cell-based
[11] = target: tRNA (guanosine(18)-2'-O)-methyltransferase TARBP1 (Homo sapiens) (UniProt Q13395); test: Binding affinity to TARBP1 in human NCI-H358 cells at 1 uM by mass spectrometry based pull down assay; type: cell-based
[12] = target: T1, 80S Ribosome (Homo sapiens); test: Binding affinity to RPS2 in human NCI-H358 cells at 1 uM by mass spectrometry based pull down assay; type: cell-based
[13] = target: Signal transducer and activator of transcription 1-alpha/beta (Homo sapiens) (UniProt P42224); test: Binding affinity to STAT1 in human NCI-H358 cells at 1 uM by mass spectrometry based pull down assay; type: cell-based
[14] = target: Protein LSM12 (Homo sapiens) (UniProt Q3MHD2); test: Binding affinity to LSM12 in human NCI-H23 cells at 1 uM by mass spectrometry based pull down assay; type: cell-based
[15] = target: TGF-beta-activated kinase 1 and MAP3K7-binding protein 1 (Homo sapiens) (UniProt Q15750); test: Binding affinity to TAB1 in human NCI-H23 cells at 1 uM by mass spectrometry based pull down assay; type: cell-based
[16] = target: Fructose-bisphosphate aldolase C (Homo sapiens) (UniProt P09972); test: Binding affinity to ALDOC in human NCI-H358 cells at 1 uM by mass spectrometry based pull down assay; type: cell-based
[17] = target: Membrane-associated progesterone receptor component 1 (Homo sapiens) (UniProt O00264); test: Binding affinity to PGRMC1 in human NCI-H23 cells at 1 uM by mass spectrometry based pull down assay; type: cell-based
[18] = target: E3 ubiquitin-protein ligase HUWE1 (Homo sapiens) (UniProt Q7Z6Z7); test: Binding affinity to HUWE1 in human NCI-H358 cells at 1 uM by mass spectrometry based pull down assay; type: cell-based
[19] = target: Y-box-binding protein 1 (Homo sapiens) (UniProt P67809); test: Binding affinity to YBX1 in human NCI-H358 cells at 1 uM by mass spectrometry based pull down assay; type: cell-based
[20] = target: Cysteine and glycine-rich protein 2 (Homo sapiens) (UniProt Q16527); test: Binding affinity to CSRP2 in human NCI-H23 cells at 1 uM by mass spectrometry based pull down assay; type: cell-based
[21] = target: T1, 80S Ribosome (Homo sapiens); test: Binding affinity to RPS23 in human NCI-H23 cells at 1 uM by mass spectrometry based pull down assay; type: cell-based
[22] = target: Tropomyosin alpha-4 chain (Homo sapiens) (UniProt P67936); test: Binding affinity to TPM4 in human NCI-H358 cells at 1 uM by mass spectrometry based pull down assay; type: cell-based
[23] = target: ADP-ribosylation factor 5 (Homo sapiens) (UniProt P84085); test: Binding affinity to ARF5 in human NCI-H358 cells at 1 uM by mass spectrometry based pull down assay; type: cell-based
Nucleolin (Homo sapiens) = Nucleolin (Homo sapiens) (UniProt P19338); test: Binding affinity to NCL in human NCI-H358 cells at 1 uM by mass spectrometry based pull down assay; type: cell-based
[24] = target: Mast/stem cell growth factor receptor Kit (Homo sapiens) (UniProt P10721); test: Inhibition of human KIT (571 to 952 residues) expressed in bacterial expression system assessed as enzyme activity at 1 uM by KINOMEScan assay relative to control; design: scale not given: the % may be the effect or the level left
In short: (§1)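 In vitro ATP-site competition binding assay across a panel of 456 kinases, with compound tested at 1 and 10 μM.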

[25] = target: Vascular endothelial growth factor receptor 2 (Homo sapiens) (UniProt P35968); test: Inhibition of human VEGFR2 (787 to 1253 residues) expressed in mammalian expression system assessed as enzyme activity at 10 uM by KINOMEScan assay relative to control; design: scale not given: the % may be the effect or the level left; in short: as §1
[26] = target: Receptor-type tyrosine-protein kinase FLT3 (Homo sapiens) (UniProt P36888); test: Inhibition of human FLT3 (592 to 969 residues) expressed in bacterial expression system assessed as enzyme activity at 1 uM by KINOMEScan assay relative to control; design: scale not given: the % may be the effect or the level left; in short: as §1
[27] = target: Receptor-type tyrosine-protein kinase FLT3 (Homo sapiens, UniProt P36888); test: Inhibition of FLT3 (unknown origin)

Sequence of Membrane-associated progesterone receptor component 1 (Homo sapiens) (O00264 whole entry): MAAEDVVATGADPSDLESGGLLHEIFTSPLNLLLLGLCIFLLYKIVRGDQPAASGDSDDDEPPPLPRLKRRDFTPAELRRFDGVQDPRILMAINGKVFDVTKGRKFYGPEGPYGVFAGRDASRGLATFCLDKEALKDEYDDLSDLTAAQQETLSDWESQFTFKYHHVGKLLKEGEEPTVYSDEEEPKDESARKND
Sequence of TGF-beta-activated kinase 1 and MAP3K7-binding protein 1 (Homo sapiens) (Q15750 whole entry): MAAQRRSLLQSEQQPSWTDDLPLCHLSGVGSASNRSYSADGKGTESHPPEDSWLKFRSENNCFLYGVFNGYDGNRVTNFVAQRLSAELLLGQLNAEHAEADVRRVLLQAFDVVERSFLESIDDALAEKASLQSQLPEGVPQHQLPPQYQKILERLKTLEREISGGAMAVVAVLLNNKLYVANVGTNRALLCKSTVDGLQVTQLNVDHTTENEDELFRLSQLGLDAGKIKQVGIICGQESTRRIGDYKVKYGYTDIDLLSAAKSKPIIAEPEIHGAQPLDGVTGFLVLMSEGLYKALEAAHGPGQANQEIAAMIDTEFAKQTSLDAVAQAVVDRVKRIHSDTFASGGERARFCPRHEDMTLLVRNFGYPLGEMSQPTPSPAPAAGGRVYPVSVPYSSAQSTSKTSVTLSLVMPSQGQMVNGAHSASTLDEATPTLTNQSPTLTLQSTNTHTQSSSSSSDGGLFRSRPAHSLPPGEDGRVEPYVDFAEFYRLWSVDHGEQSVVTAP
Sequence of E3 ubiquitin-protein ligase HUWE1 (Homo sapiens) (Q7Z6Z7 whole entry): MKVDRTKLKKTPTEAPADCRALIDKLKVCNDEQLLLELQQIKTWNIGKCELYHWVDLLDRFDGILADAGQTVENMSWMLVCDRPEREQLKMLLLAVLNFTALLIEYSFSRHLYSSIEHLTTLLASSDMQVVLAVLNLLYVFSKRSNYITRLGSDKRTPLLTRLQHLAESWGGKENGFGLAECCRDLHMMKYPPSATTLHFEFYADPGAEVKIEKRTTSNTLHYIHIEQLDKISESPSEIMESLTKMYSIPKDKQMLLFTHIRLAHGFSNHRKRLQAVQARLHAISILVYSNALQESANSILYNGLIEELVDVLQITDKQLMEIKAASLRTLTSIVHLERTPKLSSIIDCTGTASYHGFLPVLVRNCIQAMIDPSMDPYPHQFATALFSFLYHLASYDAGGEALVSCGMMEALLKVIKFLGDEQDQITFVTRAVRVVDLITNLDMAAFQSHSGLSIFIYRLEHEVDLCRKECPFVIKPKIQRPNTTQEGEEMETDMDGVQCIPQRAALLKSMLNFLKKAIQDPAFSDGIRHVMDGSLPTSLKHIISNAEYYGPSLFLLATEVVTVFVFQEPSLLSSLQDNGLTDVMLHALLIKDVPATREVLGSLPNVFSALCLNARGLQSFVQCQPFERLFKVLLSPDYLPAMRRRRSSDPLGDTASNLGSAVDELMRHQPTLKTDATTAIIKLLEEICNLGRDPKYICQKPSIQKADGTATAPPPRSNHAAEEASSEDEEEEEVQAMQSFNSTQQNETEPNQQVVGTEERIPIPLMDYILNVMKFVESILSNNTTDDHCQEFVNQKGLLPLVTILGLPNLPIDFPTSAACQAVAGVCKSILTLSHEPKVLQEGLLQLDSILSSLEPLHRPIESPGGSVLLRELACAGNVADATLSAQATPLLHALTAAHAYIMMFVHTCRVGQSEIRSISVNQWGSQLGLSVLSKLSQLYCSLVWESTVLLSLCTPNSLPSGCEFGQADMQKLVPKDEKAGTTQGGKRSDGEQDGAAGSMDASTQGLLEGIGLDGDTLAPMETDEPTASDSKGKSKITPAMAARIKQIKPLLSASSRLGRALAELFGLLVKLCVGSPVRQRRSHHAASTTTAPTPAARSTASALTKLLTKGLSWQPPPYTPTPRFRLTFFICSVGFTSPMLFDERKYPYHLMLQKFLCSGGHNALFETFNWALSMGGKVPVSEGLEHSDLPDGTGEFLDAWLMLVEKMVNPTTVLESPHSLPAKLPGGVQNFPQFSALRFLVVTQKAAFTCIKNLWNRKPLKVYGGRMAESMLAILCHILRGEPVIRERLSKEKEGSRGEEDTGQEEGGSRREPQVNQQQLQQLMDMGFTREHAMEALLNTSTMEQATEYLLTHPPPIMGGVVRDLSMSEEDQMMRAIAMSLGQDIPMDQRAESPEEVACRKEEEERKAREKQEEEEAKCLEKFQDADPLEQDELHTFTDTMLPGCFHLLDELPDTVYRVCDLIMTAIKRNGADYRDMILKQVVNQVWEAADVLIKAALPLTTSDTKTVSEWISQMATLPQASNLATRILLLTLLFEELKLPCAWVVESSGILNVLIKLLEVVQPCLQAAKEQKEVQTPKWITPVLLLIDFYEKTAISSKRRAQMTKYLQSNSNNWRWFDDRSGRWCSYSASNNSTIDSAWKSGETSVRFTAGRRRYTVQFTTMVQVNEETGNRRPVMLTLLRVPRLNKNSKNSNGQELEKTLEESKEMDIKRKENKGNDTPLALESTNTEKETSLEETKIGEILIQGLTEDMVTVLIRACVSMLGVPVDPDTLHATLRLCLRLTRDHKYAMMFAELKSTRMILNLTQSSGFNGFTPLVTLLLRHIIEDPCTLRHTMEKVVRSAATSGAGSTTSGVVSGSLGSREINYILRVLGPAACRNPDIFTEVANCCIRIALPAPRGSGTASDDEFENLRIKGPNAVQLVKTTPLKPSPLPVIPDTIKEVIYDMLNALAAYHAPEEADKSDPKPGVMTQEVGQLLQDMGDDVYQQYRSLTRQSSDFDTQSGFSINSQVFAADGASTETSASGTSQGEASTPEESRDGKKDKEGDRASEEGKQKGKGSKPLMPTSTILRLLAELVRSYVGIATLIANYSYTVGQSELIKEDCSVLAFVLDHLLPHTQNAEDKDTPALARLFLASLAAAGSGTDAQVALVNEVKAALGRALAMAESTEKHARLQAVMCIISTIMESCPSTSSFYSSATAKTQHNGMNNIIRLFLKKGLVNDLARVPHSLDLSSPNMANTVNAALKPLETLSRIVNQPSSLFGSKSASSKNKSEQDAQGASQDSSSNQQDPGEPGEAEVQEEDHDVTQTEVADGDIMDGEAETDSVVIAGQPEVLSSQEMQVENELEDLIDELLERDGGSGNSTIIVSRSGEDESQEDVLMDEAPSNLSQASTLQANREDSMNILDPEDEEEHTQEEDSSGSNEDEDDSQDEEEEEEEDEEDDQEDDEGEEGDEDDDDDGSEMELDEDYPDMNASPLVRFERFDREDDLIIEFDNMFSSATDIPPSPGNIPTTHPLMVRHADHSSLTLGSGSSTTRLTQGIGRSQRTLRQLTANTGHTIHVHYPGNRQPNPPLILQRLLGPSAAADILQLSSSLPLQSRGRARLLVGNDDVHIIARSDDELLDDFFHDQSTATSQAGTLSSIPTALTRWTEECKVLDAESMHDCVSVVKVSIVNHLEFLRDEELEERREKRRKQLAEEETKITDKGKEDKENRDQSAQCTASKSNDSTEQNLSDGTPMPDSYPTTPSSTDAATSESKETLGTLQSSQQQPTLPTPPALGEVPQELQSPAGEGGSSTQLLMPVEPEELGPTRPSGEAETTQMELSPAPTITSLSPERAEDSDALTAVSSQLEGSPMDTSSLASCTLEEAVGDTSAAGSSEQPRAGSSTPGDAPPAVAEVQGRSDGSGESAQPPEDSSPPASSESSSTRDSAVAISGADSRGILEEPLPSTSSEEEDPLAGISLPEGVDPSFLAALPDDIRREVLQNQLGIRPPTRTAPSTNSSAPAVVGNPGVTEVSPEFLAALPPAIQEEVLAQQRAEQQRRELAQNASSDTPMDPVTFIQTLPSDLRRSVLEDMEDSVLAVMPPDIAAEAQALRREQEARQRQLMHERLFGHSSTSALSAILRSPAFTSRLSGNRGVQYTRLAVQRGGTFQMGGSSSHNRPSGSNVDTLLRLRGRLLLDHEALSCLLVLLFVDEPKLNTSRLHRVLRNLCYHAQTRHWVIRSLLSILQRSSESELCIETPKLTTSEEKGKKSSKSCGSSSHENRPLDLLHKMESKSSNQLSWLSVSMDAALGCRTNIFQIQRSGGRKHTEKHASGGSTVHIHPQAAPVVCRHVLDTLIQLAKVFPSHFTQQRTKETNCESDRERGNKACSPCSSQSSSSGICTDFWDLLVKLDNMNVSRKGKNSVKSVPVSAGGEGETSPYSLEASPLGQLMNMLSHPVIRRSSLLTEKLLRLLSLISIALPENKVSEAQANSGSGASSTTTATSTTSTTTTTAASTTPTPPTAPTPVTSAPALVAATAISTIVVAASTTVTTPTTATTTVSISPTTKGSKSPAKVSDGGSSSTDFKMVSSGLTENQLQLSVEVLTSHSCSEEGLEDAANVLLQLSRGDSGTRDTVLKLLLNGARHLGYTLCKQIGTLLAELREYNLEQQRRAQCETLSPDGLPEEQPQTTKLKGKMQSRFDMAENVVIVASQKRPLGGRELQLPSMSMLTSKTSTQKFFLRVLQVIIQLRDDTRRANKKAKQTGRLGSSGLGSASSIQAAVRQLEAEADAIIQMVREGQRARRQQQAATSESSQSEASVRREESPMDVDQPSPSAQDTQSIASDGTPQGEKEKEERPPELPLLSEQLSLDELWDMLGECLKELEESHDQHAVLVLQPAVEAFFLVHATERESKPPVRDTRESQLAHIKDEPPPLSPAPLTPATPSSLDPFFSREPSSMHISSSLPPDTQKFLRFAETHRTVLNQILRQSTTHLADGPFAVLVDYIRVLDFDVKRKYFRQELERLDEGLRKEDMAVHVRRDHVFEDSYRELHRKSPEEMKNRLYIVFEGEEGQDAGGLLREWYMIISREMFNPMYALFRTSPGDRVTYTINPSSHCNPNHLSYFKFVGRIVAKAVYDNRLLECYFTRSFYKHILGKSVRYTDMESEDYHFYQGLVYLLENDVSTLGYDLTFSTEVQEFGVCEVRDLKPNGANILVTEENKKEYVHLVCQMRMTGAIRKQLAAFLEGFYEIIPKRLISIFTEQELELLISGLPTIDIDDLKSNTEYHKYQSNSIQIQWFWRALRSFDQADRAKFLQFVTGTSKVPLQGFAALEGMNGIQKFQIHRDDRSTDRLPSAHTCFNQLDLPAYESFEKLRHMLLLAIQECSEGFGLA

C=CC(=O)Nc1ccccc1Nc1nc(Nc2ccc(N3CCN(CCOCCOCCOCCNC(=O)CCCC[C@@H]4SC[C@@H]5NC(=O)N[C@@H]54)CC3)cc2)ncc1Cl
Activity [1]: Active | Activity [2]: Active | Activity [3]: Active | Activity [4]: Active | Activity [5]: Active | Activity [6]: Active | Activity [7]: Active | Activity [8]: Active | Activity [9]: Active | Activity [10]: Active | Activity [11]: Active | Activity [12]: Active | Activity [13]: Active | Activity [14]: Active | Activity [15]: Active | Activity [16]: Active | Activity [17]: Active | Activity [18]: Active | Activity [19]: Active | Activity [20]: Active | Activity [21]: Active | Activity [22]: Active | Activity [23]: Active | Activity (Nucleolin (Homo sapiens)): Active

COc1cc(O)c2c(c1)/C=C/C[C@H](O)[C@H](O)C(=O)/C=C\C[C@H](C)OC2=O
Activity [24]: 20% | Activity [25]: 5.2% | Activity [26]: 4.2%

C=CC(=O)Nc1ccccc1Oc1nc(Nc2cnn(CCOC)c2)ncc1Cl
pIC50 [27]: 9.27

From ChEMBL document CHEMBL4118021, “Studies of TAK1-centered polypharmacology with novel covalent TAK1 inhibitors” (Bioorg Med Chem, 2017)
